# Screening results deposited in PubChem BioAssay by several laboratories.
# AI-2 QS mod – modulators of Vibrio harveyi AI-2 quorum sensing system. AID 2094. hit rate 0.4% among 300,000. Vibrio harveyi JMH597 AI-2 luminescence/OD600 ratio, 9 h; hits give low values; strain lacks LuxN and CqsS sensors; 0 = neutral-control median. activity change, % at 7.5 µM; in the data active means activity change below about -75%, passing the limit was not always enough; inconclusive means no clear call, values can overlap the other calls;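 further: luminescence divided by OD600 gain over 9 h not by final OD600 alone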
# Wee1 degr inh – blocks degradation of human Wee1 kinase; HeLa Luc-Wee1K328M stability, luciferase luminescence; 100% = proteasome inhibitor MG132 effect; reporter increase, % at 5 µM; hit rate 1.2% among 220,000;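 active means activation above the mean of all tested compounds plus 3 SD, set per screening run, cut at about 8.8% in these data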;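 further: cells exposed to compound for 20 h before luminescence read; 0% = DMSO alone and 100% = MG132 at 30 µM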
# Runt-CBFb FRET – Runt domain-CBFb interaction inhibition; Q01196+Q13951; Cerulean-Runt/Venus-CBFb FRET ratio 530/480, 1 h; inhibition, % at 20 µM; hit rate 0.46% among 220,000; AID 1496;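 active means inhibition over about 50% at 20 µM in the single-dose screen, limit read from the data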;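 further: 0% = DMSO wells and 100% = excess unlabeled CBFb competitor control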
#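 System: Cerulean-labeled Runt domain protein | Quantity: 100 nM of each labeled protein | Schedule: 1 h compound exposure, room temperature | Detection: Fluorescence energy transfer, 422 nm excitation, 530/480 nm emission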
# Runt-SMMHC FRET – blocks binding of human RUNX1 Runt domain to CBFb-SMMHC; hit rate 0.74% among 220,000; AID 1434; inhibition, % at 20 µM; Cerulean-Runt/Venus-CBFb-SMMHC FRET ratio 530/480, 1 h; Q01196+Q13951;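 active means mean inhibition across duplicate retests at 20 µM reaching about 50%, limit read from the data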;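 further: 0% = DMSO wells and 100% = wells with excess untagged CBFb-SMMHC; inhibitors lower the FRET ratio by blocking Runt binding to CBFb-SMMHC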
# proKLK7 act – activators of human kallikrein-7 zymogen; P49862; purified proKLK7, EDANS-DABCYL substrate fluorescence; 100% is mature enzyme control, 0% vehicle; activation, % at 7 µM; hit rate 0.9% among 370,000;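 active means activation above the mean of all tested compounds plus 3 SD, computed per campaign excluding outliers beyond control limits, cut at about 13% in these data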
# Target sequence (P49862 whole entry, looked up): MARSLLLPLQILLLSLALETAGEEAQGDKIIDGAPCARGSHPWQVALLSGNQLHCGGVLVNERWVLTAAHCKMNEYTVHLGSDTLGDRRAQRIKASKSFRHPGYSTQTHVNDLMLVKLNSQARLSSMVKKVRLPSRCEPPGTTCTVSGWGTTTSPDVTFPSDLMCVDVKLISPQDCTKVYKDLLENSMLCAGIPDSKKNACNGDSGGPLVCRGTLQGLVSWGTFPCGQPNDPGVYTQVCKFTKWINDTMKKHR
# RanGTP-Impb inh – inhibitors of RanGTP-importin-beta interaction, primary screen, biochemical, FRET, CFP-Ran, YFP-importin-beta, homogeneous; cell-free CFP-Ran/YFP-importin-beta FRET ratio; inhibition, % (no concentration beside the values); hit rate 1.1% among 300,000;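 active means more than half of the replicate wells show a fall in the fluorescence ratio signal beyond about 16%, limit read from the data, passing the limit was not always enough; inconclusive means exactly half of the replicate wells pass the set limit; inactive means fewer than half of replicates pass the limit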;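 further: 0% = DMSO wells and 100% = Ran loaded with GDP instead of GTP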
# An asterisk follows results filed as active; ? = inconclusive; nt = no result shown. Rows were chosen to be rich in hits. Some 2.9% of all compounds tested hit in one or more screens of this group.
SMILES,AI-2 QS mod,Wee1 degr inh,Runt-CBFb FRET,Runt-SMMHC FRET,proKLK7 act,RanGTP-Impb inh
CC(=O)c1nn(-c2cccc(Br)c2)cc1C(=O)c1ccc(Br)cc1,16,-1,0,0,1,29*
O=C(Nc1nccs1)c1cc(-c2ccccc2)nc2ccccc12,20,1,-1,2,1,-2
Cc1cc(C2C(C#N)=C(N)OC3=C2C(=O)CCC3)c(C)s1 (configuration not stated),7,3,0,-1,-1,-13
CC(=O)OCCCN1c2ccccc2Nc2nnc(-c3ccccc3)cc21,20,9.1*,0,0,0,7
COC(=O)[C@H](CC(C)C)N(CCc1cn(Cc2ccccc2)nn1)S(=O)(=O)c1ccccc1Br,nt,nt,nt,nt,0,nt
C#CCN1C(=O)[C@]2(OCCC=C[C@H]2C)c2cc(OC)ccc21,nt,nt,nt,nt,0,nt
N=c1oc2ccc3ccccc3c2cc1-c1nc(-c2ccccc2)cs1,9,-3,22,29,-2,73*
N#CCc1c(C#N)c(N)nc(N2CCCC(CO)C2)c1C#N (configuration not stated),22,5,-1,1,-20,1
CCc1ccc2c(c1)C(O)(CC(=O)c1cccs1)C(=O)N2 (configuration not stated),11,9.8*,0,-1,0,10
COc1ccc(-c2cc(C(F)F)n3ncc(C(=O)N4CCN5CCCC5C4)c3n2)cc1 (configuration not stated),19,-1,1,9,24*,0
Oc1ccc(-c2nc3ccc4ccccc4c3c3c2CCC3)cc1O,-17,9.5*,2,3,-1,7
Cc1ccc(Cc2nc(-c3ccncc3)no2)cc1,-48,9.7*,0,0,0,3
O=C(Cc1noc2ccccc12)Nc1ccc(Cl)cc1,-84*,-3,-5,3,0,2
O=C(COC(=O)c1ccccc1Br)Nc1ccccc1F,-32,1,-1,0,0,1
FC(F)(F)c1ccccc1Cc1c(-c2ccco2)nc2c3ccccc3ccn12,nt,nt,nt,nt,-1,nt
Brc1csc(/C=N/Nc2nc3ccccc3s2)c1,9,8.9*,-4,-16,-7,23
COC(=O)N1C[C@H](OCc2ccccc2)[C@H]2C[C@@H]1c1ccccc1O2,nt,nt,nt,nt,0,nt
O=C(NC(=S)Nc1ccccc1)c1cncc(C#Cc2ccccc2)c1,17,4,1,2,-1,1
CCNCc1cc(Cl)cc(OC)c1OC(C)C,38,9.2*,1,8,0,4
Cc1ccc(-n2c(C)cc(C(=O)OCC(=O)N(CC(C)C)C3CCS(=O)(=O)C3)c2C)cc1 (configuration not stated),25,16*,-2,-2,0,-2
COc1ccc(C=O)cc1OS(=O)(=O)c1ccc(NC(C)=O)cc1,18,1,-2,-1,0,-4
NS(=O)(=O)c1cccc(NC(=O)COC(=O)c2ccccc2C(=O)c2ccccc2)c1,nt,nt,nt,nt,0,nt
COc1ccc(CCNC(=O)c2cccc(S(=O)(=O)N3CCc4ccccc4C3)c2)cc1,nt,nt,nt,nt,0,nt
COCCCn1c(=NC(=O)c2ccc3c(c2)OCO3)c(C#N)cc2c(=O)n3cccc(C)c3nc21,nt,nt,127*,155*,nt,nt
Cc1ccc(S(=O)(=O)NCC(=O)OCc2cc(=O)oc3cc(C)ccc23)cc1,nt,nt,nt,nt,-1,nt
CNC(=O)c1c(NC(=O)c2ccc(S(=O)(=O)N3CCCCC3)cc2)sc2c1CCN(C(C)C)C2,35,nt,nt,nt,2,93*
COCCNC(=O)c1c(N)n(-c2ccccc2)c2nc3ccccc3nc12,15,-3,88*,42,-32,90*
